From ChEMBL document CHEMBL5260797, “N-(1-Benzyl-3,5-dimethyl-1H-pyrazol-4-yl)benzamides: Antiproliferative Activity and Effects on mTORC1 and Autophagy” (ACS Med Chem Lett, 2017)
Converted amounts (≈) assume the structure as drawn. The source made the active and inactive calls. The calls are words filed in the database; no cut-off is given here.

What was measured:
ARPE-19 [1] = test: Induction of autophagy in human ARPE-19 cells assessed as fold increase in LC3 turnover at 25 uM measured after 4 hrs by Western blot analysis; assay type: functional
Procedure, shortened: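 ARPE-19 human retinal pigment epithelial cells exposed 4 h to compound or DMSO in complete medium without starvation. LC3 conversion read by Western blot as LC3-II/actin ratio and expressed as fold increase over DMSO control, n = 3.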

mTORC1 (Homo sapiens) [2] = biological target: T1, mTORC1 (Homo sapiens) (UniProt P42345+Q8N122+Q9BVC4); test: Inhibition of mTORC1 reactivation in human ARPE-19 cells at 25 to 50 uM preincubated for 4 hrs under starvation/refeed condition measured after 1 hr in complete medium by Western blot analysis; assay type: cell-based; conditions: dose 25-50 µM, time 5.0 hrs
mTORC1 (Homo sapiens) [3] = biological target: T1, mTORC1 (Homo sapiens); test: Inhibition of mTORC1 reactivation in human ARPE-19 cells assessed as reduction of P70 phosphorylation at 10 uM preincubated for 4 hrs under starvation/refeed condition measured after 1 hr in complete medium by Western blot analysis; assay type: cell-based; conditions: time 5.0 hrs
Procedure, shortened: (§1)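 ARPE-19 cells starved 4 h in EBSS, then refed 1 h in complete medium with 10 μM compound or DMSO. mTORC1 reactivation read by Western blot as phosphorylation of P70 and 4EBP1.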

MIA PaCa-2 = test: Antiproliferative activity against human MIA PaCa-2 cells assessed as cell viability measured after 72 hrs by MTT assay; assay type: functional, cell-based; conditions: MIA PaCa-2, 72 h
Procedure, shortened: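 MIA PaCa-2 pancreatic cancer cells; EC50 values determined in triplicate.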

[4] = Metabolic stability in human plasma assessed as parent compound remaining measured after 6 hrs by LC-MS/MS analysis; assay type: ADME, cell-free; conditions: read-out: Stability
mTORC1 (Homo sapiens) [5] = biological target: T1, mTORC1 (Homo sapiens); test: Inhibition of mTORC1 reactivation in human ARPE-19 cells assessed as reduction of 4E-BP1 phosphorylation at 10 uM preincubated for 4 hrs under starvation/refeed condition measured after 1 hr in complete medium by Western blot analysis; assay type: cell-based; conditions: time 5.0 hrs; procedure, shortened: as §1
ARPE-19 [6] = test: Induction of autophagy in human ARPE-19 cells assessed as increase in LC3-labeled punctae at 25 uM measured after 4 hrs by immunofluorescence analysis relative to control; assay type: functional, cell-based
Procedure, shortened: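 ARPE-19 cells treated 4 h at 25 μM in complete medium without starvation, or with DMSO. LC3 punctae detected by immunofluorescence, with CD63 as late endosomal/lysosomal marker.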

[7] = Metabolic stability in human plasma assessed as parent compound remaining measured after 24 hrs by LC-MS/MS analysis; assay type: ADME, cell-free; conditions: read-out: Stability
ARPE-19 [8] = test: Inhibition of autophagy in human ARPE-19 cells assessed as fold decrease in LC3 turnover at 10 uM pretreated for 30 mins with cells followed by incubation for 4 hrs under starvation condition by Western blot analysis; conditions: time 4.5 hrs
ARPE-19 [9] = test: Induction of autophagy in human ARPE-19 cells assessed as appearance of abnormal punctae at 25 uM measured after 1 hr under starvation/refeed condition by immunofluorescence analysis; assay type: functional, cell-based
Procedure, shortened: (§2)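 ARPE-19 cells starved 4 h in EBSS, then refed 1 h in complete medium containing 25 μM compound or DMSO. LC3 punctae imaged by immunofluorescence, with CD63 co-stain.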

ARPE-19 [10] = test: Induction of autophagy in human ARPE-19 cells assessed as LC3 level at 25 uM measured after 4 hrs under starvation/refeed condition by immunofluorescence analysis; assay type: functional, cell-based; procedure, shortened: as §2
ARPE-19 [11] = test: Induction of autophagy in human ARPE-19 cells assessed as appearance of LC3 non-uniformed shapes at 25 uM pretreated for 30 mins with cells followed by incubation for 4 hrs under starvation condition by immunofluorescence analysis; assay type: functional, cell-based; conditions: time 4.5 hrs
Procedure, shortened: (§3)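 ARPE-19 cells starved 4 h in EBSS with 25 μM compound or DMSO. LC3-labeled structures imaged by immunofluorescence, with CD63 as late endosomal/lysosomal marker.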

[12] = Metabolic stability in mouse liver microsomes assessed as half life at 1 uM by LC-MS/MS analysis; assay type: ADME, Microsome
[13] = Metabolic stability in mouse plasma assessed as parent compound remaining measured after 6 hrs by LC-MS/MS analysis; assay type: ADME, cell-free; conditions: read-out: Stability
ARPE-19 [14] = test: Induction of autophagy in human ARPE-19 cells assessed as increase in LC3-2 conversion at 10 uM measured after 4 hrs by Western blot analysis; assay type: functional, cell-based
Procedure, shortened: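 ARPE-19 cells treated 4 h in complete medium without starvation with increasing concentrations (10, 25, 50 μM) or DMSO. LC3 detected by Western blot; LC3-II/actin ratio expressed as fold increase over DMSO control, n = 3.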

[15] = Metabolic stability in mouse plasma assessed as parent compound remaining measured after 24 hrs by LC-MS/MS analysis; assay type: ADME, cell-free; conditions: read-out: Stability
mTORC1 (Homo sapiens) [16] = biological target: T1, mTORC1 (Homo sapiens); test: Inhibition of mTORC1 in human ARPE19 cells measured after 4 hrs by Western blot analysis; assay type: cell-based; conditions: ARPE-19, dose 10-50 µM
Procedure, shortened: (§4)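 ARPE-19 cells treated 4 h without starvation with increasing concentrations or DMSO. Basal mTORC1 activity measured by Western blot as phosphorylated P70/total P70, with DMSO set to 100%.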

[17] = Cytotoxicity against human ARPE-19 cells assessed as cell viability measured after 72 hrs by MTT assay; assay type: toxicity, cell-based
ARPE-19 [18] = test: Induction of autophagy in human ARPE-19 cells assessed as LC3 enlarged structures at 25 uM pretreated for 30 mins with cells followed by incubation for 4 hrs under starvation condition by immunofluorescence analysis; assay type: functional, cell-based; conditions: time 4.5 hrs; procedure, shortened: as §3
ARPE-19 [19] = test: Induction of autophagy in human ARPE-19 cells assessed as decrease in LC3-2/actin ratio at 10 uM pretreated for 30 mins with cells followed by incubation for 4 hrs under starvation condition in presence of bafilomycin by Western blot analysis; assay type: functional, cell-based; conditions: time 4.5 hrs
Procedure, shortened: (§5)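 ARPE-19 cells pretreated 30 min at 10 μM (or DMSO). Then 4 h with compound in EBSS starvation medium, or in EBSS with 100 nM bafilomycin. LC3-II/actin quantified by Western blot as fold of DMSO control, n = 3.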

[20] = Thermodynamic aqueous solubility of the compound at pH 7.4 measured after 48 hrs by UV-spectrometry method; assay type: physicochemical; conditions: read-out: Therm_solubility
ARPE-19 [21] = test: Induction of autophagy in human ARPE-19 cells assessed as decrease in LC3-2/actin ratio at 10 uM pretreated for 30 mins with cells followed by incubation for 4 hrs under starvation condition by Western blot analysis; assay type: functional, cell-based; conditions: time 4.5 hrs; procedure, shortened: as §5
ARPE-19 [22] = test: Reduction in autophagic flux in human ARPE-19 cells at 25 uM incubated for 4 hrs in complete medium in presence of bafilomycin; assay type: functional, cell-based
Procedure, shortened: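 ARPE-19 cells in full medium with 100 nM bafilomycin plus compound or DMSO. Autophagic flux read as LC3-II by Western blot.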

ARPE-19 [23] = test: Induction of autophagy in human ARPE-19 cells assessed as LC3 accumulation at 25 to 50 uM measured after 4 hrs under refeed condition by immunofluorescence analysis; assay type: functional, cell-based; conditions: dose 25-50 µM
mTORC1 (Homo sapiens) [24] = biological target: T1, mTORC1 (Homo sapiens); test: Inhibition of mTORC1 in human ARPE19 cells at 10 to 50 uM measured after 4 hrs by Western blot analysis related to control; assay type: cell-based; conditions: ARPE-19, dose 10-50 µM; procedure, shortened: as §4
mTORC1 (Homo sapiens) [25] = biological target: T1, mTORC1 (Homo sapiens); test: Inhibition of mTORC1 in human ARPE19 cells assessed as decrease in P70/total P70 phosphorylation level at 10 uM measured after 4 hrs by Western blot analysis; assay type: cell-based; conditions: ARPE-19; procedure, shortened: as §4

T1 sequence (Q8N122 whole entry, looked up, other chains not shown): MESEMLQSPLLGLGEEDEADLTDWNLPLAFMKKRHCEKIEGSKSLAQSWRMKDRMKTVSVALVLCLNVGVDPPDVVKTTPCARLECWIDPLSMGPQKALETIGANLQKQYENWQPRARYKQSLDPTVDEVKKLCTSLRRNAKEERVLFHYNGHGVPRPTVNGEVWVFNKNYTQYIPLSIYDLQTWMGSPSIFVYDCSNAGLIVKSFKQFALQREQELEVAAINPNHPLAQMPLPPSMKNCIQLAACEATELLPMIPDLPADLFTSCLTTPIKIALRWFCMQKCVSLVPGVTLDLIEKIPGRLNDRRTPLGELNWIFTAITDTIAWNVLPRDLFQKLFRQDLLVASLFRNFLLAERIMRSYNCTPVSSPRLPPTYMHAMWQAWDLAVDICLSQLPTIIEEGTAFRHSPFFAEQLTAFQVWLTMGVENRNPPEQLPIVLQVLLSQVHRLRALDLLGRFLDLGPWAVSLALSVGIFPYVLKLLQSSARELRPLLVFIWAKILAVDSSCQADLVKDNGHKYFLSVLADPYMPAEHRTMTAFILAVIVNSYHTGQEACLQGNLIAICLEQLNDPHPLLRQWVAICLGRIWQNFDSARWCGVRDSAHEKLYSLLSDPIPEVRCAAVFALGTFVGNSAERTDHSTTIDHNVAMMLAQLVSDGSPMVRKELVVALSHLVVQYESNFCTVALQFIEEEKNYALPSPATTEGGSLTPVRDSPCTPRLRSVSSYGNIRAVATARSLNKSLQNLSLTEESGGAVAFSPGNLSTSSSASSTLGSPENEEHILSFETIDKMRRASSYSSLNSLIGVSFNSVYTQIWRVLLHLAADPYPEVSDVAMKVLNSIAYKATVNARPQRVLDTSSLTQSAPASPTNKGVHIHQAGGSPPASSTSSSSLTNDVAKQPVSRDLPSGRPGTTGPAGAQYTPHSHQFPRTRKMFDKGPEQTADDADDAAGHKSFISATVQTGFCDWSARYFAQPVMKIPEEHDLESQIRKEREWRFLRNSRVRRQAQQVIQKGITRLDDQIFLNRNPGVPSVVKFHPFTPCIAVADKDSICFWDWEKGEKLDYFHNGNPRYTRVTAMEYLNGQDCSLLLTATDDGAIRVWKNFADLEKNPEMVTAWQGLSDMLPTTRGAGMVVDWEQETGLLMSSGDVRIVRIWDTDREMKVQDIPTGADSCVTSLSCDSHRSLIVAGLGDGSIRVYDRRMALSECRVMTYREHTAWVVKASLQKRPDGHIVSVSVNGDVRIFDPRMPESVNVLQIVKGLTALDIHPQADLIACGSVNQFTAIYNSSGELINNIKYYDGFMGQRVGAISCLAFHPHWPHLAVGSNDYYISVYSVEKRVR
T1 sequence (Q9BVC4 whole entry, looked up, other chains not shown): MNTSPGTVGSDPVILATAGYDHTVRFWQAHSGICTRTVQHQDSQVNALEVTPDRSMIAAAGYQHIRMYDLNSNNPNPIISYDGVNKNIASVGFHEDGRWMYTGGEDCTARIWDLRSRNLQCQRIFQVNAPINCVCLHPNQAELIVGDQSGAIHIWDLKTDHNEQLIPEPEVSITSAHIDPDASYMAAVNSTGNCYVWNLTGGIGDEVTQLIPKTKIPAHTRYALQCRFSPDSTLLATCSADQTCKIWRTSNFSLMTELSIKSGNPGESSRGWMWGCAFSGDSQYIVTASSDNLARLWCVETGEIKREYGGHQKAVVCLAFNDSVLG

With `CNC(=O)c1cccc(Cn2nc(C)c(NC(=O)c3ccc(COc4ccc(C(F)(F)F)cc4)cc3)c2C)c1` the “fold change (FC)” value (ARPE-19 [1]) was 2.7, the inhibition (mTORC1 (Homo sapiens) [2]) was “Active” and the Activity (mTORC1 (Homo sapiens) [3]) was “inactive”. For the same compound, the EC50 (MIA PaCa-2) was 0.8 µM, the remaining at 6 h [4] was 99% and the Activity (mTORC1 (Homo sapiens) [5]) was “inactive”. The Activity (ARPE-19 [6]) was “Active”, the remaining at 24 h [7] was 100% and the “fold change (FC)” value (ARPE-19 [8]) was 1.2. For the same compound, the Activity (ARPE-19 [9]) was “Active”, the Activity (ARPE-19 [10]) was “Active” and the Activity (ARPE-19 [11]) was “Active”. The half-life at 1 µM [12] was 1 h, the remaining at 6 h [13] was 91% and the Activity (ARPE-19 [14]) was “Active”. For the same compound, the remaining at 24 h [15] was 77%, the inhibition (mTORC1 (Homo sapiens) [16]) was “Dose-Dependent Effect” and the EC50 at 72 h [17] was 47.9 µM. For the same compound, the Activity (ARPE-19 [18]) was “Active”, the Activity (ARPE-19 [19]) was “inactive” and the solubility thermodynamic at 48 h [20] was 67.3 µM (≈ 36.1 µg/mL). The Activity (ARPE-19 [21]) was “Active”, the Activity (ARPE-19 [22]) was “inactive” and the Activity (ARPE-19 [23]) was “Active”. For the same compound, the inhibition (mTORC1 (Homo sapiens) [24]) was 46% and the inhibition (mTORC1 (Homo sapiens) [25]) was “Active”.

`CNC(=O)c1cccc(Cn2nc(C)c(NC(=O)c3ccc(COc4ccccc4Cl)cc3)c2C)c1` gave an EC50 (MIA PaCa-2) of 6.3 µM.

Work on `CNC(=O)c1cccc(Cn2nc(C)c(NC(=O)c3ccc(COc4ccccc4)cc3)c2C)c1` yielded an EC50 (MIA PaCa-2) of 6.2 µM.

In the case of `Cn1cnc(N)c2ncnc1-2` [3-METHYLADENINE], the EC50 (MIA PaCa-2) is reported as greater than 100 µM.

Work on `CNC(=O)c1cccc(Cn2nc(C)c(NC(=O)c3ccc(COc4cccc(C(F)(F)F)c4)cc3)c2C)c1` yielded an EC50 (MIA PaCa-2) of 2.3 µM.

With `CNC(=O)c1cccc(Cn2nc(C)c(NC(=O)c3ccc(COc4ccccc4C)cc3)c2C)c1` the EC50 (MIA PaCa-2) was 2.1 µM.

`CNC(=O)c1cccc(Cn2nc(C)c(NC(=O)c3ccc(COc4ccc(OC)cc4)cc3)c2C)c1` gave an EC50 (MIA PaCa-2) of 8 µM.

For `Nc1ccn([C@@H]2O[C@H](CO)[C@@H](O)C2(F)F)c(=O)n1` [GEMCITABINE], the EC50 (MIA PaCa-2) was 0.0015 µM.

Compound `Cc1nn(Cc2cccc(C(=O)NC(C)C)c2)c(C)c1NC(=O)c1ccc(COc2ccccc2)cc1` has an EC50 (MIA PaCa-2) of 8.9 µM.

Work on `CCN(CC)CCCC(C)Nc1ccnc2cc(Cl)ccc12` (centres undefined) [CHLOROQUINE] yielded an EC50 (MIA PaCa-2) of 14 µM.

Work on `CNC(=O)c1cccc(Cn2nc(C)c(NC(=O)c3ccc(COC4CCCCC4)cc3)c2C)c1` yielded an EC50 (MIA PaCa-2) of 14 µM.

In the case of `CNC(=O)c1cccc(Cn2nc(C)c(NC(=O)c3ccc(COc4cccc(C)c4)cc3)c2C)c1`, the EC50 (MIA PaCa-2) is reported as 6.2 µM.

In the case of `CNC(=O)c1cccc(Cn2nc(C)c(NC(=O)c3ccc(COc4ccccc4OC)cc3)c2C)c1`, the EC50 (MIA PaCa-2) is reported as 8.5 µM.

For `Cc1nn(Cc2cccc(C(=O)N(C)C)c2)c(C)c1NC(=O)c1ccc(COc2ccccc2)cc1`, the EC50 (MIA PaCa-2) was 6.4 µM.
